One block for each molecule: values may come before it.
Experiments:
EphA4 [1] = molecular target: T1, EphA4 (Mus musculus, UniProt Q03137); assay: EphA4 AP binding to immobilized KYL peptide; details: for (% Inhib.) EphA4 KYL: screen, compounds at 10 μM; for inhibition at 10 µM: read-out: (% Inhib.) EphA4 KYL
Procedure, shortened: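 Biotinylated KYL peptide (biotin on the lysine of a C-terminal GSGSK linker) was captured on streptavidin-coated wells, with coating in borate buffer pH 8.7. Test compound (10 μM in 1% DMSO for screening; varied concentrations for confirmation) was added with ~0.35 nM mouse EphA4 ectodomain–AP from NIH3T3 supernatant in TBST. Bound AP was read at 405 nm with 1 mg/ml p-nitrophenylphosphate in SEAP buffer pH 9.8, minus AP-only background. Percent inhibition was taken relative to no-compound wells.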

EphA4 [2] = molecular target: T1, EphA4; assay: ELISA, ephrin-A5 AP binding to immobilized EphA4 Fc
Procedure, shortened: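 Mouse EphA4 Fc was captured at 1 μg/ml on protein A wells. Ephrin-A5 AP (~0.01 nM for IC50) from HEK293 supernatant was added with test compound for 2 h in TBST and read with p-nitrophenylphosphate, minus Fc-only background. For reversibility, compound was incubated 2 h, washed 30 min, then ephrin-A5 AP added for 1 h. For mode of inhibition, ephrin-A5 AP was titrated per compound concentration and fitted one-site; Ki came from KD/Bmax versus inhibitor regression.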

EphA2 [3] = molecular target: EphA2 (Mus musculus, UniProt Q03145); assay: ELISA, ephrin-A5 AP binding to immobilized EphA2 Fc; details: read-out: IC50 ± SE EphA2 ephrin-A5
EphB4 [4] = molecular target: T2, EphB4 (Mus musculus, UniProt P54761); assay: ELISA, ephrin-B2 AP binding to immobilized EphB4 Fc; details: for IC50: read-out: IC50 ± SE EphB4 ephrin-B2
T2 sequence (P54761 16-539): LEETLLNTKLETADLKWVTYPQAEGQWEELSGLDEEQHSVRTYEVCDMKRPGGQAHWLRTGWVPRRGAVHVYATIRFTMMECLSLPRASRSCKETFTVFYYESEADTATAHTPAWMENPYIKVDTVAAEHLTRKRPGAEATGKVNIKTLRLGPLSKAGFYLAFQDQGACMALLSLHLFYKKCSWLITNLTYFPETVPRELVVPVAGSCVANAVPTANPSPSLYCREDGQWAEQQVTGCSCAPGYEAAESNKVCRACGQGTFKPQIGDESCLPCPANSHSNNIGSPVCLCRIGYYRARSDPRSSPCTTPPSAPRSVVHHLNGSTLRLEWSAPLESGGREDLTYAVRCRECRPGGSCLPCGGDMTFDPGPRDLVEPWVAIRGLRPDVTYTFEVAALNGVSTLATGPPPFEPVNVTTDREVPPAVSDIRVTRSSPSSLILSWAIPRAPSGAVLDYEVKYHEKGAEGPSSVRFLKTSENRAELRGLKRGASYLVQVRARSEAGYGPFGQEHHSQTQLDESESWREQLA

EphB6 = assay: ELISA, ephrin-B2 AP binding to immobilized EphB6 Fc; details: at 100 μM
Procedure, shortened: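 Eph receptor Fc fusions were immobilized at 1 μg/ml in TBST on protein A-coated wells. Diluted ephrin AP fusion supernatant from transiently transfected HEK293 cells was added for 2 h with or without test compound; for IC50 it was at approximately 0.01 nM. Bound AP was read with p-nitrophenylphosphate, minus Fc-only background. IC50 came from a variable-slope log(inhibitor)–response fit, bottom constrained to 0.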

Eph receptors = assay: ELISA, ephrin binding to panel of EphA and EphB receptors; details: at 100 μM
EphA2 [5] = molecular target: EphA2 (Homo sapiens, UniProt P29317); assay: Ephrin-A1 Fc-induced EphA2 phosphorylation in HUVECs; format: cell-based; details: at 50 μM
Procedure, shortened: (§1)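 HUVECs were serum-starved 1–2 h and preincubated 15 min with 50 μM test compound (DMSO ≤0.4% final). They were then stimulated 20 min with 0.25 μg/mL ephrin-A1 Fc plus 1.5 μg/mL ephrin-B2 Fc (preclustered with 3-fold anti-Fc), or Fc, with compound present. Lysates were made in modified RIPA with NaF and pervanadate. EphA2 (1 μg antibody) and EphB4 (20 μg antibody) immunoprecipitates were immunoblotted for phosphotyrosine; lysates were probed for receptors and β-actin.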

EphB4 [6] = molecular target: T3, EphB4 (Homo sapiens, UniProt P54760); assay: Ephrin-B2 Fc-induced EphB4 phosphorylation in HUVECs; format: cell-based; details: at 50 μM
T3 sequence (P54760 16-987): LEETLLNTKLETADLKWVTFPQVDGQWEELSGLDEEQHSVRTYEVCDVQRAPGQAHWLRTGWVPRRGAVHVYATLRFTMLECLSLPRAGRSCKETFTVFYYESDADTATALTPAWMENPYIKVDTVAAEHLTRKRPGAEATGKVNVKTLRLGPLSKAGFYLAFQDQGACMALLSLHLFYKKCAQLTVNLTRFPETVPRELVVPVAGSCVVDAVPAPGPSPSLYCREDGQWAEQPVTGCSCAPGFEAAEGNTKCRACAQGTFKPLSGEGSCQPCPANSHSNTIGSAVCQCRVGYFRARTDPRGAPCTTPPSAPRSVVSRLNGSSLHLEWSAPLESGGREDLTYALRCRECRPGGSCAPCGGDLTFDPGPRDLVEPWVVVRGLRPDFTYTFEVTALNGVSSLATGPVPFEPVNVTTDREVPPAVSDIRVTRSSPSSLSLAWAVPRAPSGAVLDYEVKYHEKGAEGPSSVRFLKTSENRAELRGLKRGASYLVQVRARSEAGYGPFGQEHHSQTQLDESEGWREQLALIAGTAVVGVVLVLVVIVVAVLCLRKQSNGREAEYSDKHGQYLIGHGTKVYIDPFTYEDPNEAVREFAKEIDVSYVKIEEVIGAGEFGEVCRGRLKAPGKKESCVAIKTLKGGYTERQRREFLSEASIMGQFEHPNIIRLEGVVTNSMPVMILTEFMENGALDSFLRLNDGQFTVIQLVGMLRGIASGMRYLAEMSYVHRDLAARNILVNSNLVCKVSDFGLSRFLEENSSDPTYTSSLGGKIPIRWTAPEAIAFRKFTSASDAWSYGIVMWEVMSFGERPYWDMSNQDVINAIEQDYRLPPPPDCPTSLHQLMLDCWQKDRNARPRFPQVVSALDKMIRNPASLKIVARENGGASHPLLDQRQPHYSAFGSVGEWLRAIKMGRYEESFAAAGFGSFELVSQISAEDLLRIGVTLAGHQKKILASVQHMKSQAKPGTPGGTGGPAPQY
Procedure, shortened: as §1

HUVECs = assay: Capillary-like tube formation assay, HUVECs on Matrigel; format: cell-based, human; details: at 10 μM, 18 hours
Procedure, shortened: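 HUVECs (2.3 × 10⁴) were seeded on Matrigel-precoated wells in complete HUVEC medium containing test compound or DMSO control and grown for 18 h. Polygons were counted from phase-contrast images, 2–4 pictures from each of 3–6 wells. Counts were compared with DMSO-only wells by one-way ANOVA with Dunnett's post-hoc test.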

[7] = read-out: IC50 ± SE EphA4 ephrin-A5

T1 sequence (Q03137 20-547 limits assumed): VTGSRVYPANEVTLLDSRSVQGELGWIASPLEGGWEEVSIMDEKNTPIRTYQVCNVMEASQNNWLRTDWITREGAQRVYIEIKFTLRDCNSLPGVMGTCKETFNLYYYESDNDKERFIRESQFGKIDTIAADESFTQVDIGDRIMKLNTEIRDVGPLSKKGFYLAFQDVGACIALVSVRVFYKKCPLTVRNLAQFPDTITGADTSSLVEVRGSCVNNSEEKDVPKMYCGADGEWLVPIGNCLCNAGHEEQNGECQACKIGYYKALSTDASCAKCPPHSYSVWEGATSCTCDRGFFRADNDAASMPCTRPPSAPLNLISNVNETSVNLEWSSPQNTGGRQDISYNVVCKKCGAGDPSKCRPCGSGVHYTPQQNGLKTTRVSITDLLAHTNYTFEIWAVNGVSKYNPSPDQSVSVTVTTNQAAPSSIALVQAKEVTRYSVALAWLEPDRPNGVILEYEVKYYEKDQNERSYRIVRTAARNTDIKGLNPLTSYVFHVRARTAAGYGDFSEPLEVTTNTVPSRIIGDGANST
Chain of EphA2 (Mus musculus, UniProt Q03145) (Q03145 26-538): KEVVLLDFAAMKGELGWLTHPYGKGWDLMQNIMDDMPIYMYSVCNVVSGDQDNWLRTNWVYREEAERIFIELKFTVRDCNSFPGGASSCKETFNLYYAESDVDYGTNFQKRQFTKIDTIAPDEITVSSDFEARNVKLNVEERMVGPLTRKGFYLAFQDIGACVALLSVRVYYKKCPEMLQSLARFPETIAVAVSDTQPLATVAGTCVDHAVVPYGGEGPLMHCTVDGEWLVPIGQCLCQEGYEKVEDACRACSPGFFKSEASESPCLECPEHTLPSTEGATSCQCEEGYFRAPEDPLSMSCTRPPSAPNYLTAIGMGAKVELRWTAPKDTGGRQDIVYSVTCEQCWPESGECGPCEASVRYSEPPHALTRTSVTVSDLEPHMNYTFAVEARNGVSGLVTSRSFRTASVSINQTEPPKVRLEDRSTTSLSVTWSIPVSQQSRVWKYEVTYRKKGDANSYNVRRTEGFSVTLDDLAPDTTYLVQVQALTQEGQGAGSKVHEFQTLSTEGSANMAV
Chain of EphA2 (Homo sapiens, UniProt P29317) (P29317 24-976): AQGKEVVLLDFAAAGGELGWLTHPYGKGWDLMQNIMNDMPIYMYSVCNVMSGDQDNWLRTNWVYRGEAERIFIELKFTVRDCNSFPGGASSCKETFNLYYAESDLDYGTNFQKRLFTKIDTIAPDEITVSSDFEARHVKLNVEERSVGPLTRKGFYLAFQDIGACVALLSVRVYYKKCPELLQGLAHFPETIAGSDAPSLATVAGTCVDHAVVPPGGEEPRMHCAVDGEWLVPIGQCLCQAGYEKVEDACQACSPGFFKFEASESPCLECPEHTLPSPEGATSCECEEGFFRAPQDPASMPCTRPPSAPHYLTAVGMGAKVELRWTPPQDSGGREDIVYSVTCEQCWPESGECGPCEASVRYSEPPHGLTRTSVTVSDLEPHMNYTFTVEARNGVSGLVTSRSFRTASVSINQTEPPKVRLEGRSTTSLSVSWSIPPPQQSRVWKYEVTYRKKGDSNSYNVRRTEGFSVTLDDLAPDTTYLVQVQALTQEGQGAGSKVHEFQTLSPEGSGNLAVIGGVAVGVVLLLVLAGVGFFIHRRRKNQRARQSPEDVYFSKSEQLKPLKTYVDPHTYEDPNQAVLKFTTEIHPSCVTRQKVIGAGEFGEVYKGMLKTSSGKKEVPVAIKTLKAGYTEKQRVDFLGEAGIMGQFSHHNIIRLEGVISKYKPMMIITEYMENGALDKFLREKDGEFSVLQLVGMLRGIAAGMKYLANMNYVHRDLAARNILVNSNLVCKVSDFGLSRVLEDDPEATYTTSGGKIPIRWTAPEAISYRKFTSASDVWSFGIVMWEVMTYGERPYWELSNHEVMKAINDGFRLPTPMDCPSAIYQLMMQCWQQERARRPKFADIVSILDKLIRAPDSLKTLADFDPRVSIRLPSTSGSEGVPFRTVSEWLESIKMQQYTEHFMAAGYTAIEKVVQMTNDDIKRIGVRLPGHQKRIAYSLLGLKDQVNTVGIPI

Molecule: epigallocatechin-3-gallate [EGCG]
IC50 (EphA4 [1]; read-out: IC50 ± SE EphA4 KYL): 15 ± 1.8 µM | (% Inhib.) EphA4 KYL (EphA4 [1]): < 40% | inhibition of ephrin-A5 binding to EphA4 (EphA4 [2]; at 200 μM): ~ 25% | IC50 (EphA4 [2]; [7]): > 200 µM | IC50 (EphA2 [3]): > 200 µM | inhibition of ephrin binding to EphB4 (EphB4 [4]; at 100 μM): not detectably inhibited | IC50 (EphB4 [4]): > 200 µM | inhibition of ephrin binding to EphB6 (EphB6): not detectably inhibited | inhibition of ephrin binding to many Eph receptors (Eph receptors): 10–30% | EphA2 phosphorylation in HUVECs (EphA2 [5]): does not strongly inhibit | EphB4 phosphorylation in HUVECs (EphB4 [6]): does not strongly inhibit | capillary-like tube formation (HUVECs): significantly inhibits

inhibition at 10 µM (EphA4 [1]): 80%
Molecule: O=C(O[C@@H]1Cc2c(O)cc(O)cc2O[C@@H]1c1cc(O)c(O)c(O)c1-c1c([C@H]2Oc3cc(O)cc(O)c3C[C@H]2O)cc(O)c(O)c1O)c1cc(O)c(O)c(O)c1 [2′,2′-bisepigallocatechin monogallate]

(% Inhib.) EphA4 KYL (EphA4 [1]): 76%
Molecule: O=C(O[C@@H]1Cc2c(O)cc(O)cc2O[C@@H]1c1cc(O)c(O)c(O)c1-c1c([C@H]2Oc3cc(O)cc(O)c3C[C@H]2OC(=O)c2cc(O)c(O)c(O)c2)cc(O)c(O)c1O)c1cc(O)c(O)c(O)c1 [2′,2‴-bisepigallocatechin digallate]

inhibition at 10 µM (EphA4 [1]): < 40%
Molecule: O=c1c(O)cc([C@H]2Oc3cc(O)cc(O)c3C[C@H]2O)cc2c([C@H]3Oc4cc(O)cc(O)c4C[C@H]3O)cc(O)c(O)c12 [theaflavin]

(% Inhib.) EphA4 KYL (EphA4 [1]): 65%
Molecule: theaflavin-3,3′-digallate [theaflavin-3,3′-digallate]

(% Inhib.) EphA4 KYL (EphA4 [1]): less than 40%
Molecule: O=C(O)c1cc(O)c(=O)c2c(O)c(O)cc([C@H]3Oc4cc(O)cc(O)c4C[C@H]3O)c2c1 [epitheaflavic acid]

(% Inhib.) EphA4 KYL (EphA4 [1]): less than 40%
Molecule: O=C(O)c1cc(O)c(=O)c2c(O)c(O)cc([C@H]3Oc4cc(O)cc(O)c4C[C@@H]3O)c2c1 [theaflavic acid]

Molecule: O=C(O[C@@H]1Cc2c(O)cc(O)cc2O[C@@H]1c1ccc(O)c(O)c1)c1cc(O)c(O)c(O)c1 [epicatechin-3-monogallate, epicatechin-3-gallate]
IC50 (EphA4 [1]; read-out: IC50 ± SE EphA4 KYL): 50 ± 6 µM | (% Inhib.) EphA4 KYL (EphA4 [1]): < 40% | IC50 (EphA4 [2]; [7]): > 200 µM | IC50 (EphA2 [3]): > 200 µM | IC50 (EphB4 [4]): > 200 µM

Molecule: Oc1cc(O)c2c(c1)O[C@H](c1cc(O)c(O)c(O)c1)[C@H](O)C2 [epigallotechin, epigallocatechin]
IC50 (EphA4 [1]): 44 ± 13 µM | inhibition at 10 µM (EphA4 [1]): < 40% | IC50 (EphA4 [2]): > 200 µM

IC50 (EphA4 [1]): 190 ± 1.5 µM | inhibition at 10 µM (EphA4 [1]): < 40% | IC50 (EphA4 [2]): > 200 µM
Molecule: Oc1cc(O)c2c(c1)O[C@H](c1ccc(O)c(O)c1)[C@H](O)C2 [epicatechin]
